# Results published in ChEMBL document CHEMBL4477197, “Antitumor Activity of Spicatoside A by Modulation of Autophagy and Apoptosis in Human Colorectal Cancer Cells” (J Nat Prod, 2016).
# Activity calls are given as the source filed them. The calls are words filed in the database; no cut-off is given here.
# Experiments:
# HCT-116 [1] = assay: Antitumor activity against human HCT116 cells xenografted in BALB/c-nu mouse assessed as inhibition of tumor volume at 2.5 mg/kg, ip administered three times per week for 28 days measured every 3 to 4 days of dosing relative to control; format: functional; conditions: HCT-116, ip
# In short: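 HCT116 cells (2 × 106 in 200 μL medium) injected subcutaneously into the right flank of nude mice; at ~200 mm3, mice randomized into groups of five. Compound at 2.5 or 5 mg/kg, dissolved in normal saline with 0.5% Tween 80, given ip three times weekly for 28 days; vehicle controls got equal volume. Tumor volume measured by caliper every 3–4 days.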
# [2] = Inhibition of PI3K/Akt/mTOR in human HCT116 cells assessed as downregulation of PI3K p85 at 10 to 30 uM after 24 hrs by Western blot analysis; format: cell-based
# In short: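 HCT116 cells (RPMI 1640, 10% FBS, 37 °C, 5% CO2) exposed to the compound for 24 h, then lysed in 2× SDS sample buffer with NaF and orthovanadate and boiled. BCA-normalised protein (10−30 μg) run on 6−15% SDS-PAGE and blotted to PVDF. Blocked in 5% BSA/PBS-Tween, probed for PI3K, PTEN, Akt and mTOR, and detected by ECL. Blots are representative of three determinations.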
# HCT-116 [3] = assay: Induction of autophagy in human HCT116 cells assessed as vacuole formation in cytoplasm at 20 uM by inverted phase contrast microscopy relative to control; format: functional, cell-based
# In short: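 HCT116 cells were exposed to 20 μM compound or vehicle. Cytoplasmic vacuoles were inspected and photographed under an inverted phase-contrast microscope at 100×.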
# HCT-116 [4] = assay: Induction of autophagy in human HCT116 cells assessed as upregulation of cathepsin D expression at 10 to 30 uM after 24 hrs by Western blot analysis; format: functional, cell-based
# In short: (§1)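 HCT116 cells were cultured 24 h with the indicated concentrations. Lysates were made in SDS buffer with NaF and orthovanadate and quantified by BCA; 10–30 μg protein was separated by 6–15% SDS-PAGE and transferred to PVDF. After 5% BSA blocking, blots were probed for LC3-II, beclin 1, p62, LAMP1 and cathepsin D, with ECL detection.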
# HCT-116 [5] = assay: Induction of apoptosis in human HCT116 cells assessed as cell shrinkage after 48 hrs; format: functional, cell-based
# HCT-116 [6] = assay: Induction of apoptosis in human HCT116 cells assessed as increase in t-BID levels after 48 hrs by Western blot analysis; format: functional, cell-based
# HCT-116 [7] = assay: Induction of apoptosis in human HCT116 cells assessed as PARP cleavage at 30 uM after 24 hrs in presence of autophagy inhibitor 3-MA by Western blot analysis; format: functional, cell-based
# In short: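 HCT116 cells were pretreated 1 h with 2 mM 3-MA, then given 30 μM compound for a further 24 h. Whole-cell lysates were immunoblotted for LC3-II and cleaved PARP, with β-actin as loading standard and ECL detection. Blots are representative of three separate determinations.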
# HCT-116 [8] = assay: Induction of autophagy in human HCT116 cells assessed as increase in beclin 1 expression at 30 uM at 24 hrs by Western blot analysis; format: functional, cell-based
# [9] = Toxicity in BALB/c-nu mouse xenografted with human HCT116 cells assessed as change in body weight at 2.5 to 5 mg/kg, ip administered three times per week for 28 days measured during compound dosing relative to control; format: organism-based; conditions: in vivo, 672 h
# In short: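 Nude mice carried subcutaneous flank HCT116 implants (2 × 10^6 cells in 200 μL medium). At about 200 mm3 they were randomised into groups of five. Compound at 2.5 or 5 mg/kg in saline with 0.5% Tween 80 was given ip three times weekly for 4 weeks; controls received vehicle. Body weight was monitored throughout for toxicity.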
# HCT-116 [10] = assay: Antitumor activity against human HCT116 cells xenografted in BALB/c-nu mouse assessed as inhibition of tumor weight at 5 mg/kg, ip administered three times per week for 28 days measured post dosing relative to control; format: functional; conditions: HCT-116, ip, 672 h
# In short: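 Nude mice bearing subcutaneous HCT116 flank tumors (2 × 10^6 cells) were randomized at ~200 mm3, five per group. Dosing was 2.5 or 5 mg/kg ip in saline/0.5% Tween 80, three times weekly for 28 days, with vehicle controls. Tumors were excised on day 28 and weighed; inhibition was expressed against the vehicle group.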
# HCT-116 [11] = assay: Cell cycle arrest in human HCT116 cells assessed as accumulation at subG1 phase at 20 uM after 48 hrs by propidium iodide staining based flow cytometry; format: functional
# HCT-116 [12] = assay: Cell cycle arrest in human HCT116 cells assessed as accumulation at subG1 phase at 30 uM after 48 hrs by propidium iodide staining based flow cytometry; format: functional
# HCT-116 [13] = assay: Induction of apoptosis in human HCT116 cells assessed as activation of caspase 3 at 10 to 30 uM after 48 hrs by Western blot analysis; format: functional, cell-based
# In short: (§2)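 HCT116 cells were treated with the indicated concentrations for 48 h. Lysates were prepared in SDS sample buffer and 10–30 μg protein was separated by SDS-PAGE, blotted to PVDF and blocked in 5% BSA. Cleaved caspase-8, -9, -3 and PARP were detected by ECL.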
# HCT-116 [14] = assay: Induction of apoptosis in human HCT116 cells assessed as upregulation of Bax levels at 10 to 30 uM after 48 hrs by Western blot analysis; format: functional, cell-based
# HCT-116 [15] = assay: Induction of autophagy in human HCT116 cells assessed as upregulation of LAMP1 expression at 10 to 30 uM after 24 hrs by Western blot analysis; format: functional, cell-based; in short: as §1
# HCT-116 [16] = assay: Induction of caspase 8 cleavage in human HCT116 cells at 30 uM after 48 hrs in presence of caspase 8 inhibitor z-IETD-FMK by Western blot analysis; format: functional, cell-based
# In short: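 HCT116 cells were cultured 48 h with 30 μM compound, with or without 20 μM z-IETD-FMK. Lysates were made in SDS loading buffer and 10–30 μg protein was resolved by 6–15% SDS-PAGE and transferred to PVDF. Blots were probed for cleaved caspase-8, beclin 1, cleaved beclin 1 and LC3-II, and detected by ECL.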
# HCT-116 [17] = assay: Induction of apoptosis in human HCT116 cells assessed as activation of caspase 8 at 10 to 30 uM after 48 hrs by Western blot analysis; format: functional, cell-based; in short: as §2
# HCT-116 [18] = assay: Induction of autophagy in human HCT116 cells assessed as formation of acidic vesicular organelles at 20 uM after 24 hrs in presence of bafilomycin A1 by acridine orange staining based assay; format: functional, cell-based
# In short: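 Cells were seeded at 1 × 10^5/well, grown 24 h, then treated 24 h with 20 μM compound, 2.5 nM bafilomycin A1, or both. They were stained with acridine orange (2 μg/mL) for 15 min and washed in DPBS. AO-positive cells were quantified by high-content imaging and expressed as an index versus vehicle. Triplicates.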
# SNU-638 = assay: Antiproliferative activity against human SNU638 cells after 24 to 72 hrs by SRB assay; format: functional, cell-based
# In short: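 Cells from ATCC were grown at 37 °C in 5% CO2, in RPMI 1640 (A549, HCT116, SNU-638) or DMEM (MDA-MB-231, SK-HEP-1, MRC5) with 10% FBS. They were seeded at 6 × 10^3 cells/well for 24 h, then exposed for 72 h. Cells were TCA-fixed, stained with 0.4% SRB, and read at 515 nm against day-zero plates. IC50 came from nonlinear regression, as means ± SD.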
smiles,measurement,setting,value
C[C@H]1CC[C@@]2(OC1)O[C@H]1C[C@H]3[C@@H]4CC=C5C[C@@H](O)C[C@@H](O[C@@H]6O[C@H](C)[C@H](O)[C@H](O[C@@H]7OC[C@@H](O)[C@H](O)[C@H]7O)[C@H]6O[C@@H]6O[C@H](CO)[C@@H](O)[C@H](O)[C@H]6O)[C@]5(C)[C@H]4CC[C@]3(C)[C@H]1[C@@H]2C,inhibition in vivo at 2.5 mg/kg,HCT-116 [1],38.8%
same,inhibition,[2],Active
same,Activity,HCT-116 [3],Active
same,Activity,HCT-116 [4],Active
same,Activity,HCT-116 [5],Active
same,Activity,HCT-116 [6],Dose-dependent effect
same,Activity,HCT-116 [7],Active
same,Activity,HCT-116 [8],Active
same,Activity,[9],Non-Toxic
same,inhibition in vivo at 5 mg/kg,HCT-116 [10],56.6%
same,Activity,HCT-116 [11],12.56%
same,Activity,HCT-116 [12],45.37%
same,Activity,HCT-116 [13],Active
same,Activity,HCT-116 [14],Active
same,Activity,HCT-116 [15],Active
same,Activity,HCT-116 [16],inactive
same,Activity,HCT-116 [17],Active
same,Activity,HCT-116 [18],inactive
same,IC50,SNU-638,14.8 µM
